Activity calls are given as the source filed them.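 How the source made its calls, unless noted: active means viability at or under a set limit in both replicates, limit being median viability minus 3 SD (cut at about 48% in these data, passing the limit was not always enough); inconclusive means at or under the limit in just one replicate; inactive means at or above the limit in both replicates.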
Assays:
[1] = SK-BR-3 cell growth inhibitors, pilot screen, 24 h, human (AID 572;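 active means viability at or below 10% of carrier control in both of two separate runs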;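 further: compound exposure lasted between 18 and 24 h rather than exactly 24 h; 100% = carrier-treated control wells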); conditions: SK-BR-3 viability, CellTiter-Glo luminescence, at 10 µM, stronger effect = lower value
[2] = HUVEC growth inhibition – cell-based, human, primary screen (AID 575;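 active means viability at or below 30% in both replicate assays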;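 further: 100% = median of untreated cell wells with 0.1% DMSO on each plate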); conditions: HUVEC proliferation, CellTiter-Glo luminescence, 72 h; at 10 µM; stronger effect = lower value
Procedure, shortened: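 System: primary human umbilical vein endothelial cells; Quantity: 1250 endothelial cells in each well; Buffer or medium: supplemented EBM, 2% fetal bovine serum; Doses: one dose, 10 µM final, 0.1% DMSO; Incubation: 72 h compound incubation; Technique: ATP-based CellTiter-Glo luminescent read; Evaluation: percent of median DMSO-control luminescence; Controls: vehicle and MePR control wells.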

[3] = growth inhibitors of H69AR lung tumor, primary screen, human, duplicate replicates (AID 580); conditions: H69AR lung tumor cells viability, ATP luminescence, 72 h; at 10 µM; stronger effect = lower value;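 further: 100% = mean luminescence of untreated wells and 0% = no signal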
[4] = reversal of MRP1-mediated doxorubicin resistance, pilot screen, H69AR cells, doxorubicin co-treatment (AID 601;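 active means viability loss from added drug above about 55%, and viability with drug at most 40%, in both replicates, limit read from the data, passing the limit was not always enough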); conditions: CellTiter-Glo, 72 h, at 10 µM; for differential viability (reversal): stronger effect = higher value
[5] = 384-well plate pilot, post-Golgi transport modulator project, inhibition of yeast transport mutant growth (AID 636; in the data active means inhibition above about 31%); conditions: absorbance 615 nm, about 18 h, stronger effect = higher value
[6] = growth suppression of yeast trafficking mutant, preliminary HTS, modulators of trafficking downstream of Golgi apparatus project, 1536-format plate, OD 615 nm (AID 637; in the data active means inhibition above about 30%); conditions: yeast transport mutant growth, absorbance 615 nm, 18 h; stronger effect = higher value
[7] = H69AR cells + 2 uM doxorubicin, measured here: viability with 2 uM doxorubicin, stronger effect = lower value
[8] = H69AR cells, compound alone cytotoxicity

SMILES | viability [1] | viability [2] | viability [3] | differential viability (reversal) ([4]; H69AR cells + 2 uM doxorubicin) | viability [4, 7] | viability [4, 8] | inhibition [5] | inhibition [6]
COc1cc(NC(=O)Nc2cccc(C(C)=O)c2)cc(OC)c1OC | 109% (inactive) | 102% (inactive) | 92.4% (inactive) | 4.83% (inactive) | 87.6% | 92.4% | -8.36% (inactive) | -0.18% (inactive)
COc1ccc(Cl)c(NC(=O)NCCN2CCN(c3ccccc3)CC2)c1 | 102% (inactive) | 107% (inactive) | 90.4% (inactive) | 8.35% (inactive) | 82% | 90.4% | -2% (inactive) | 1.27% (inactive)
Cc1[nH]nc2c1C(=O)CCC2 | 105% (inactive) | 117% (inactive) | 101% (inactive) | 4.79% (inactive) | 96.3% | 101% | 0.68% (inactive) | -0.18% (inactive)
COC(=O)CCC(=O)CN | 111% (inactive) | 92.9% (inactive) | 88.6% (inactive) | -4.23% (inactive) | 92.8% | 88.6% | -1.3% (inactive) | 5.67% (inactive)
CC1CC(C)CN(c2nc3c(c(=O)[nH]c(=O)n3C)n2CCCSc2nc3ccccc3s2)C1 (stereo not drawn) | 59% (inactive) | 115% (inactive) | 100% (inactive) | -5.73% (inactive) | 106% | 100% | -0.14% (inactive) | 4.36% (inactive)
O=C(c1cccs1)N(Cc1ccco1)Cc1cc2ccccc2[nH]c1=O | 86% (inactive) | 110% (inactive) | 82.2% (inactive) | -6.47% (inactive) | 88.7% | 82.2% | 4.19% (inactive) | -4.91% (inactive)
CCOC(=O)c1oc2cc(OCC(N)=O)ccc2c(=O)c1-c1ccc(OC)c(OC)c1 | 65% (inactive) | 88.1% (inactive) | 99% (inactive) | -2.63% (inactive) | 102% | 99% | -7.67% (inactive) | -0.55% (inactive)
Cc1cc(C(=O)COC(=O)c2n[nH]c3ccccc23)c(C)n1C | 83% (inactive) | 90.4% (inactive) | 88.6% (inactive) | 5.96% (inactive) | 82.6% | 88.6% | -9.18% (inactive) | -4% (inactive)
COC(=O)c1nnn(-c2ccccc2)c1N | 103% (inactive) | 100% (inactive) | 103% (inactive) | -1.73% (inactive) | 105% | 103% | -1.82% (inactive) | 3.61% (inactive)
CCOCCCNC(=O)C1CC(=O)N(C2CCCC2)C1 (stereo not drawn) | 98% (inactive) | 97.7% (inactive) | 94.6% (inactive) | 4.13% (inactive) | 90.5% | 94.6% | -0.91% (inactive) | 1.15% (inactive)
CCC(C)NCC(O)COCc1ccc(Cl)cc1 (stereo not drawn) | 89% (inactive) | 101% (inactive) | 99.7% (inactive) | 11.5% (inactive) | 88.2% | 99.7% | 0.52% (inactive) | -4.59% (inactive)
Cc1cc(-c2ccccc2)nnc1NCCN1CCOCC1 | 98% (inactive) | 85.7% (inactive) | 89.7% (inactive) | -2.49% (inactive) | 92.1% | 89.7% | 1.69% (inactive) | -3.17% (inactive)
Cc1ccc2[nH]c(=O)c(-c3noc(-c4ccncc4)n3)cc2c1 | 104% (inactive) | 113% (inactive) | 98.7% (inactive) | 4.67% (inactive) | 94% | 98.7% | -8.11% (inactive) | 6.18% (inactive)
Cc1ccc(S(=O)(=O)NCC(=O)OCC(=O)Nc2ncc(Cl)cc2Cl)cc1 | 82% (inactive) | 91.2% (inactive) | 99.6% (inactive) | -16.6% (inactive) | 116% | 99.6% | -5.21% (inactive) | 1.45% (inactive)
OCCNC1=NCCN1 | 54% (inactive) | 99.5% (inactive) | 96.8% (inactive) | 6.17% (inactive) | 90.7% | 96.8% | -7.4% (inactive) | -0.55% (inactive)
CCOc1ccc(-c2nc(C#N)c(NCc3ccc4c(c3)OCO4)o2)cc1 | 68% (inactive) | 58.8% (inactive) | 70.4% (inactive) | 0.795% (inactive) | 69.6% | 70.4% | 1.03% (inactive) | -0.5% (inactive)
CC1C/C=C/C=C/C=C/C=C/C(O[C@@H]2O[C@H](C)[C@@H](O)[C@H](N)[C@@H]2O)CC2OC(O)(CC(O)CC3OC3/C=C/C(=O)O1)CC(O)C2C(=O)O (stereo partly drawn) | 121% (inactive) | 99.7% (inactive) | 92.3% (inactive) | 8.26% (inactive) | 84.1% | 92.3% | 2.6% (inactive) | -2.67% (inactive)
O=c1[nH]c(N2CCCCC2)nc2c1CCCC2 | 95% (inactive) | 96.2% (inactive) | 95.8% (inactive) | 5.24% (inactive) | 90.5% | 95.8% | -4.05% (inactive) | 15.3% (inactive)

SMILES | viability [1] | viability [2] | viability [3] | differential viability (reversal) ([4]; H69AR cells + 2 uM doxorubicin) | viability [4, 7] | viability [4, 8] | inhibition [5] | inhibition [6]
CCOC(=O)N1CCC(NC(=O)Cn2cc3c(n2)CCC(C)C3)CC1 (stereo not drawn) | 128% (inactive) | 93% (inactive) | 98.7% (inactive) | 3% (inactive) | 95.7% | 98.7% | -1.64% (inactive) | 18.7% (inactive)
COc1ccc(C(=O)Nc2cccnc2)cc1C(=O)Nc1cccnc1 | 150% (inactive) | 79.9% (inactive) | 97.4% (inactive) | 2.72% (inactive) | 94.6% | 97.4% | 7.53% (inactive) | -3% (inactive)
Cc1cccc(NC(=O)c2cc(NC(=O)c3ccco3)ccc2Cl)n1 | 101% (inactive) | 77.2% (inactive) | 95.4% (inactive) | 0.16% (inactive) | 95.3% | 95.4% | -1.56% (inactive) | 7.21% (inactive)
Cc1cc(C(=O)Nc2c(C)n(C)n(-c3ccccc3)c2=O)c(C)o1 | 71% (inactive) | 105% (inactive) | 110% (inactive) | 11.8% (inactive) | 98.4% | 110% | -8.08% (inactive) | 4.91% (inactive)
CC(=O)Nc1c(C(=O)O)[nH]c2ccccc12 | 103% (inactive) | 97.9% (inactive) | 104% (inactive) | 3.33% (inactive) | 101% | 104% | -4.46% (inactive) | -8.36% (inactive)
CCOC(=O)C1CSC(CC(=O)Nc2ccc(Cl)cc2)C(=O)N1 (stereo not drawn) | 86% (inactive) | 111% (inactive) | 103% (inactive) | 11.6% (inactive) | 91.4% | 103% | 0% (inactive) | -3.64% (inactive)
CCc1nn(CC(=O)N2CCN(Cc3ccc4c(c3)OCO4)CC2)c(=O)c2cc3occc3n12 | 87% (inactive) | 100% (inactive) | 91.8% (inactive) | -2.36% (inactive) | 94.2% | 91.8% | 0.14% (inactive) | -4.55% (inactive)
CC1CCN(S(=O)(=O)c2ccc(Br)s2)CC1 | 98% (inactive) | 91.1% (inactive) | 87.5% (inactive) | 6.46% (inactive) | 81.1% | 87.5% | -2.6% (inactive) | -1.8% (inactive)
N#Cc1c(NCc2ccccc2)ccnc1NCc1cccnc1 | 78% (inactive) | 59.2% (inactive) | 98.6% (inactive) | 4.3% (inactive) | 94.3% | 98.6% | -6.08% (inactive) | -0.55% (inactive)
CCNC(=O)CC1C(=O)N(c2ccccc2)C(=O)N1CCC(C)C (stereo not drawn) | 117% (inactive) | 95.9% (inactive) | 93.5% (inactive) | 13.9% (inactive) | 79.6% | 93.5% | -0.78% (inactive) | -0.82% (inactive)
COCCN(Cc1cc2cccc(C)c2[nH]c1=O)C(=O)c1ccccc1 | 95% (inactive) | 118% (inactive) | 102% (inactive) | 7.6% (inactive) | 94.1% | 102% | -0.95% (inactive) | 1.09% (inactive)
Cc1ccc2nc3c(cc2c1)CN(Cc1ccco1)C(=NCC1CCCO1)S3 (stereo not drawn) | 100% (inactive) | 65.6% (inactive) | 7.64% (active) | -1.93% (inactive) | 9.57% | 7.64% | 9.33% (inactive) | -0.18% (inactive)
O=C(Nc1ccc(N2CCOCC2)cc1)Nc1ccc2nc(-c3ccco3)c(-c3ccco3)nc2c1 | 71.5% (inactive) | 16.6% (active) | 13.5% (active) | -8.11% (inactive) | 21.6% | 13.5% | -7.73% (inactive) | -1.45% (inactive)
COc1ccc(-c2noc(COc3ccc(C)c(C)c3)n2)cc1OC | 110% (inactive) | 108% (inactive) | 94.1% (inactive) | -2.45% (inactive) | 96.6% | 94.1% | -7.3% (inactive) | -1.64% (inactive)
CN1C(=O)c2c(sc3c2CCCC3)NC1c1ccccc1O (stereo not drawn) | 72% (inactive) | 68.7% (inactive) | 93.2% (inactive) | -2.01% (inactive) | 95.2% | 93.2% | -3.97% (inactive) | -0.81% (inactive)
CS(=O)(=O)N1CCCC(C(=O)N2CCOCC2)C1 (stereo not drawn) | 97% (inactive) | 108% (inactive) | 98.3% (inactive) | 4.13% (inactive) | 94.2% | 98.3% | -2.6% (inactive) | -1.15% (inactive)
CCOC(=O)c1cnc2c(OC)cccc2c1N1CCN(c2ccc(OC)cc2)CC1 | 124% (inactive) | 66.1% (inactive) | 79.6% (inactive) | 20.9% (inactive) | 58.7% | 79.6% | -3.38% (inactive) | 0.63% (inactive)
COc1cccc(NC(=O)C2C3C=CC4(O3)C2C(=O)N(C(C)C)C4C(=O)NC2CCCCC2C)c1 (stereo not drawn) | 111% (inactive) | 105% (inactive) | 96.9% (inactive) | 8.79% (inactive) | 88.1% | 96.9% | 0.26% (inactive) | -4.92% (inactive)
